# pIC50: −log10 of the molar value. Active and inactive are the calls of the source. No cut-off for these calls is given here.
# Key:
# [1] = test system: Erythrocyte; experiment: Hemolytic activity against human RBC at 200 uM measured after 1 hr; assay type: toxicity, cell-based
# Method in brief: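 2% hRBCs exposed to compound at 200 μM final, added from DMSO stock, for 1 h at 37 °C. Supernatant OD read at 405 nm. Hemolysis normalized between DMSO (0%) and Triton X (100%); three independent experiments.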
# [2] = test system: Staphylococcus aureus; experiment: Antibacterial activity against Staphylococcus aureus UAMS-1 infected in BALB/c mouse dorsal wound infection model assessed as reduction in bacterial load in wound administered topically twice a day for 3 days; assay type: functional; conditions: time 3 day
# Method in brief: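 Female BALB/c mice, 4–6 weeks old, anesthetized with ketamine/xylazine i.p. 4.5 mm dermal punch wound inoculated with 1×10⁷ CFU in 10 μL. 50 μL PEG 400/3350 ointment or vehicle given 45 min post-inoculation, then every 12 h for 3 days. Tissue excised with 7 mm punch, homogenized, plated on ChromoAgar; CFU per lesion.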
# [3] = test system: Staphylococcus aureus; experiment: Antibacterial activity against methicillin-resistant Staphylococcus aureus 129 assessed as bacterial growth inhibition; assay type: functional
# [4] = test system: HEK293; experiment: Cytotoxicity against human HEK293 cells assessed as reduction in cell viability incubated for 72 hrs by MTT assay; assay type: toxicity, cell-based
# Method in brief: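 HEK-293 cells in DMEM with 10% FBS, 10⁴ cells/well, seeded overnight. Exposed to 0–200 μM (twofold steps, n = 6) for 72 h at 37 °C. MTT 5 mg/mL added for 4 h, formazan dissolved in DMSO, OD read at 570 nm. Inhibition % = (1 − test/untreated OD) × 100.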
# [5] = test system: Streptococcus pneumoniae; experiment: Antibacterial activity against Streptococcus pneumoniae ATCC 6303 assessed as bacterial growth inhibition incubated for 16 to 20 hrs by turbidity based analysis; assay type: functional; conditions: time 16-20 hrs
# [6] = test system: Staphylococcus epidermidis; experiment: Antibiofilm activity against methicillin-resistant Staphylococcus epidermidis ATCC 35984 biofilms assessed as biofilm killing at 3.13 uM measured by CBD assay; assay type: functional
# [7] = test system: Staphylococcus aureus; experiment: Antibacterial activity against methicillin-resistant Staphylococcus aureus BAA-1707 assessed as bacterial growth inhibition incubated for 16 hrs by broth microdilution susceptibility test; assay type: functional
# Method in brief: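 CLSI broth microdilution with 11 twofold dilutions (0.05–50 μM). About 10^5 cells per well from a log-phase culture. DMSO vehicle up to 0.5% v/v. At least three independent experiments.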
# [8] = test system: Staphylococcus epidermidis; experiment: Antibiofilm activity against methicillin-resistant Staphylococcus epidermidis ATCC 35984 biofilms assessed as reduction of viable biofilm cells at 3.13 uM measured by CBD assay; assay type: functional
# [9] = test system: Enterococcus faecalis; experiment: Antibacterial activity against Enterococcus faecalis OG1RF ATCC 47077 infected in C57BL/6J mouse dorsal wound infection model assessed as reduction in bacterial load in wound administered topically once a day for 3 days; assay type: functional; conditions: time 3 day
# Method in brief: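 Female C57BL/6J mice, 7 weeks old. 3 mm dorsal punch wound infected with 20 μL of 6×10¹⁰ CFU/mL and covered with Tegaderm. From 24 h post-infection, PEG 400/PEG 3350 ointment or PEG vehicle applied topically once daily. Day 3 wounds excised, homogenized in PBS and plated on TSA with rifampicin and fusidic acid for CFU.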
# [10] = test system: Staphylococcus aureus; experiment: Induction of iron starvation in methicillin-resistant Staphylococcus aureus BAA-1707 biofilms assessed as upregulation of isdB gene expression at 1/10XMBEC incubated for 4 hrs by RT-qPCR analysis; assay type: functional
# Method in brief: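 MRSA BAA-1707 grown in TSB with 0.5% glucose to OD600 ~0.8–1.0, then biofilms formed 20 h at 37 °C statically in gelatin-coated 24-well plates. Biofilms treated 4 h at 37 °C with compound (1 μM or 1/10 MBEC) or DMSO vehicle. RNA extracted; only RIN ≥7 samples used. One-step SYBR RT-qPCR; ΔCT normalised to ptaA. Three independent experiments.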
# [11] = test system: Staphylococcus aureus; experiment: Antibacterial activity against methicillin-resistant Staphylococcus aureus 156 assessed as bacterial growth inhibition; assay type: functional
compound,measurement,setting,value
Cc1cccc2nc3c(O)c(Br)c(Cl)c(Br)c3nc12,Activity,[1],<= 1%
same,Activity,[2],0.82 log10CFU
same,MIC,[3],0.06 µM
same,pIC50,[4],4.74
same,MIC,[5],0.5 µM
same,Activity,[6],99.999%
same,MIC,[7],0.05 µM
same,Activity,[8],5 log10CFU
same,Activity,[9],1.73 log10CFU
same,Activity,[10],Active
same,MIC,[11],0.06 µM
